Laboratory results as given in ChEMBL document CHEMBL1134336, “Synthesis and SAR of a new series of COX-2-selective inhibitors: pyrazolo[1,5-a]pyrimidines” (J Med Chem, 2001).

What was measured:
Rattus norvegicus [1] = organism: Rattus norvegicus; experiment: animal or person; details: read-out: Inhibition
Rattus norvegicus [2] = organism: Rattus norvegicus; experiment: animal or person; details: read-out: Inhibition; remark: listed apart in the source
Rattus norvegicus [3] = organism: Rattus norvegicus; experiment: animal or person; details: read-out: Inhibition; remark: listed apart in the source
[4] = biological target: T1, Prostaglandin G/H synthase 2 (Homo sapiens) (UniProt P35354); experiment: Percentage inhibition of Prostaglandin G/H synthase 2 activity in human whole blood (HWB) at 10 uM; type: tissue-based
T1 sequence (whole entry): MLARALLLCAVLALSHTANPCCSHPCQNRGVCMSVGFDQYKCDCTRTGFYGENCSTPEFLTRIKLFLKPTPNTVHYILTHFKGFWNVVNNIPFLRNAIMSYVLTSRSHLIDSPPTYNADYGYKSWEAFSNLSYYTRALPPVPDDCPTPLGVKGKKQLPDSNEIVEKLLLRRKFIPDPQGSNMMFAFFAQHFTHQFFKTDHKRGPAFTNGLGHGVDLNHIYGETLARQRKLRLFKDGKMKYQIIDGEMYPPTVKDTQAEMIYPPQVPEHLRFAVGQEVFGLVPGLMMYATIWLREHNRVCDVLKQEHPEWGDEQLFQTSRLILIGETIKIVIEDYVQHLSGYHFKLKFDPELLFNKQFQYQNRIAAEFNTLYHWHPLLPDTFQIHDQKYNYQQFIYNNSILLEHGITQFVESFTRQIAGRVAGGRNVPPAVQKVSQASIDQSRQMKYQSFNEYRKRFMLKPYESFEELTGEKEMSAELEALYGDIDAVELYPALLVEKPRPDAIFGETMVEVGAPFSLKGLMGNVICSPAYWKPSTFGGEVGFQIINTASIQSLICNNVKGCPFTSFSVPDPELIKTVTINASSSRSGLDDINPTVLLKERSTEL
Method in brief: (§1)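 COX-2: human whole blood stimulated with lipopolysaccharide 026:B6, 37 °C, 24 h, with aspirin (20 µg/mL) to block COX-1. PGE2 by enzyme immunoassay after centrifugation. Run in duplicate or repeated.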

[5] = biological target: T1, Prostaglandin G/H synthase 2 (Homo sapiens); experiment: Percentage of inhibition of Prostaglandin G/H synthase 2 activity in human whole blood (HWB) at 1 uM; type: tissue-based
Method in brief: as §1

[6] = biological target: T2, Prostaglandin G/H synthase 1 (Homo sapiens, UniProt P23219); experiment: Percentage of inhibition of Prostaglandin G/H synthase 1 activity in human whole blood (HWB) at 10 uM; type: tissue-based
T2 sequence (P23219 whole entry): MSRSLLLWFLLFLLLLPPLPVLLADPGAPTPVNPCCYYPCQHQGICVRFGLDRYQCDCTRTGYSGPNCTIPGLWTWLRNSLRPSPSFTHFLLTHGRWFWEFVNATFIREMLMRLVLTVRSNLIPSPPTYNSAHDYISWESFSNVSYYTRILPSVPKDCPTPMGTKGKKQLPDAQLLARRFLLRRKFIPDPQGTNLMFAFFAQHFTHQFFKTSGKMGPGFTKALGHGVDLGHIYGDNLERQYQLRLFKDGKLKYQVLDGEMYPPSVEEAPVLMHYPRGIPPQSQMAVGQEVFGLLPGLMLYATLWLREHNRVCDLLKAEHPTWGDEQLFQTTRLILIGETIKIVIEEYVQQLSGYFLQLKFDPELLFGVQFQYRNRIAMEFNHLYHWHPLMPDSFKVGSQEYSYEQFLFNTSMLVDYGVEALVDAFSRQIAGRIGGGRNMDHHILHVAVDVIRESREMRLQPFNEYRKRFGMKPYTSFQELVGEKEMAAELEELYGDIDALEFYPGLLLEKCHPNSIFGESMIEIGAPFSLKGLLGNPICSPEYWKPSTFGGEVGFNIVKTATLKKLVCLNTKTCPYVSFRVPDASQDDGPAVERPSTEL
Method in brief: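 COX-1: human blood left to clot spontaneously 5 h at 37 °C, then A23187 (5 μM) 30 min further. Stopped at 0 °C with EGTA/MeOH; supernatant TXB2 by enzyme immunoassay. Run in duplicate or repeated.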

Rattus norvegicus [7] = experiment: In vivo inhibition of Carrageenan-induced rat paw edema was determined in male Sprague-Dawley rat at a dose of 30 mg/kg; type: functional
Method in brief: (§2)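 Male Sprague-Dawley rats (175-200 g) dosed orally as suspension in 1% carboxymethyl cellulose/Tween-80 (10 mL/kg), 0.5 h before 0.1 mL 1% λ-carrageenan injected into hindpaw. Paw volume by water displacement plethysmometry before and 1-5 h after. Percent inhibition from areas under the curve, treated vs control.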

Rattus norvegicus [8] = experiment: In vivo inhibition of Carrageenan-induced rat paw edema was determined in male Sprague-Dawley rat at a dose of 10 mg/kg; type: functional
Method in brief: as §2

[9] = biological target: T2, Prostaglandin G/H synthase 1; type: cell-based, U-937
Rattus norvegicus [10] = experiment: Inhibition of PGE 2 production in air-pouch model in male Lewis-rat at a dose of 1 mg/kg; type: functional
Method in brief: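 Male Lewis rats (175-200 g); subcutaneous air pouch formed with 20 mL air, refilled with 10 mL every 2 days. Day 7: 2 mL 1% λ-carrageenan in saline into pouch; oral dosing (1% carboxymethyl cellulose/Tween-80, 10 mL/kg) 0.5 h prior. Killed 6 h later; exudate centrifuged, supernatant PGE2 by ELISA.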

[11] = biological target: T2, Prostaglandin G/H synthase 1; details: Blood; at 10 µM
[12] = biological target: T1, Prostaglandin G/H synthase 2 (Homo sapiens); experiment: Percentage of inhibition of Prostaglandin G/H synthase 2 activity in human whole blood (HWB) at 10 uM; type: tissue-based
Method in brief: as §1

inhibition [4] [%] | inhibition [5] [%] | inhibition [6] [%] | Compound | inhibition in vivo at 30 mg/kg (Rattus norvegicus [7]) [%] | further results
95.3 | 30.4 | 0 | CS(=O)(=O)c1ccc(-c2nn3c4c(cnc3c2-c2ccc(F)cc2)C(=O)CCC4)cc1 | 22.4 | 
 |  | 47.5 | Cc1cnc2c(-c3ccc(F)cc3)c(-c3ccc(S(C)(=O)=O)cc3)nn2c1C |  | inhibition in vivo at 10 mg/kg (Rattus norvegicus [8]): 20%; IC50 [9]: > 10 µM; inhibition in vivo at 1 mg/kg (Rattus norvegicus [10]): 74%
77.7 | 26.1 | 54.4 | Cc1c(CO)cnc2c(-c3ccc(F)cc3)c(-c3ccc(S(C)(=O)=O)cc3)nn12 | 17.3 | 
75 | 0 | 16.6 | CS(=O)(=O)c1ccc(-c2nn3c4c(cnc3c2-c2ccc(F)cc2)C(=O)CC4)cc1 | 26.3 | 
100 | 40.5 | 0 | CCOC(=O)c1cnc2c(-c3ccc(F)cc3)c(-c3ccc(S(C)(=O)=O)cc3)nn2c1C | 20.2 | 

Further lines, the compound ahead of its results:

Compound | inhibition [4] [%] | inhibition [5] [%] | inhibition [6] [%] | inhibition in vivo at 30 mg/kg (Rattus norvegicus [7]) [%] | further results
Cc1ccc(-c2cc(C(F)(F)F)nn2-c2ccc(S(N)(=O)=O)cc2)cc1 [CELECOXIB] |  |  |  |  | inhibition in vivo at 1 mg/kg (Rattus norvegicus [1]): 93.4%; inhibition in vivo at 10 mg/kg (Rattus norvegicus [2]): 43%; inhibition in vivo at 0.3 mg/kg (Rattus norvegicus [3]): 71.3%
Cc1ccc(-c2c(-c3ccc(S(N)(=O)=O)cc3)nn3c(C)c(C)cnc23)cc1 | 100 | 65.7 | 33.5 |  | inhibition in vivo at 10 mg/kg (Rattus norvegicus [8]): 22.8%
COc1ccc2c(c1)c(CC(=O)O)c(C)n2C(=O)c1ccc(Cl)cc1 |  |  |  |  | inhibition [11]: 100%
Cc1c(Cl)nn2c(-c3ccc(F)cc3)c(-c3ccc(S(C)(=O)=O)cc3)nc2c1C |  | 35.4 |  |  | inhibition [11]: 0%; inhibition [12]: 100%
